Consider 2 compounds from publication PMC12238359 (Scientific Reports, 2025).

Data set [1] has as its target HDAC1 (Homo sapiens, UniProt Q13547). The data set can be described thus: HDAC inhibitory assay, HDAC1. Format: biochemical.
Data set [2] has as its target T1, HDAC6 (Homo sapiens, UniProt Q9UBN7).
T1 sequence (Q9UBN7 1-1215): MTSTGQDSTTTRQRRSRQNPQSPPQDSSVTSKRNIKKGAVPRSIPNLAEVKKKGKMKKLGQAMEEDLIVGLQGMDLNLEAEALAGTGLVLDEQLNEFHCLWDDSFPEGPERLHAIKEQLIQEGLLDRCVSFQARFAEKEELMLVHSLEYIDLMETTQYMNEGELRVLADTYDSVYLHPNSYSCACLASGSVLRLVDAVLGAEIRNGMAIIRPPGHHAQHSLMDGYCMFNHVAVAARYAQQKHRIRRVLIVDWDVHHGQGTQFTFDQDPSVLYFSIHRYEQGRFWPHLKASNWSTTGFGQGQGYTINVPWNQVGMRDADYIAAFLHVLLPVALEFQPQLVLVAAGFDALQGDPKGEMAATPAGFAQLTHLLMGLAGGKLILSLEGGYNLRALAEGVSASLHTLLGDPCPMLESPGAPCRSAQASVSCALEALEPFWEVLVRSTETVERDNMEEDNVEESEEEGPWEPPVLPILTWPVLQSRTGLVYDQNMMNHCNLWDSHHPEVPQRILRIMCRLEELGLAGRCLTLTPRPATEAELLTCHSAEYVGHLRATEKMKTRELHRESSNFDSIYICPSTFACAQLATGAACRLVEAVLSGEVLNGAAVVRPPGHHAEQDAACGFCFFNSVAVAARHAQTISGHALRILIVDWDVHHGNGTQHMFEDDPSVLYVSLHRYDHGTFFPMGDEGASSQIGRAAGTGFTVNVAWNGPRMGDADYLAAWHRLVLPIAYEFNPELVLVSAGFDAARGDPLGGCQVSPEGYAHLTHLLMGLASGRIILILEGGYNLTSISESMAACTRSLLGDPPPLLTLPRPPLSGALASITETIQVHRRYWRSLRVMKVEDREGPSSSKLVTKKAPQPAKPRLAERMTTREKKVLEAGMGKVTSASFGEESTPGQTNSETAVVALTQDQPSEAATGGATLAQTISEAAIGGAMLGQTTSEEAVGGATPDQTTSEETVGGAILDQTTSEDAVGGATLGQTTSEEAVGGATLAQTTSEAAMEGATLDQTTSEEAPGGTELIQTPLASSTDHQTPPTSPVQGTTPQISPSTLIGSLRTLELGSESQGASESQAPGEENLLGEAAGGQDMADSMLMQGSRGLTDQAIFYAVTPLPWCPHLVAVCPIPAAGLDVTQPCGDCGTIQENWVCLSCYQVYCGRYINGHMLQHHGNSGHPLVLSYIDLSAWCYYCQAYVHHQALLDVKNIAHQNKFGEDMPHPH
The data set can be described thus: HDAC inhibitory assay, HDAC6. In kind it is biochemical.

Data set [3] has as its system HepG2. The data set can be described thus: In vitro anti-proliferation assay. In kind it is cell-based.
Data set [4] has as its system acetylated H3/H4. The data set can be described thus: Western blot of acetylated histone levels in HepG2 cells. Format: cell-based. The note with it: HepG2, 0.2, 0.5 µM, 24 h. The method in brief:
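HepG2 cells were exposed to the test compound for 24 h, then lysed in RIPA buffer with protease inhibitors (10 min on ice) and centrifuged at 4 °C. Protein was measured by BCA, and equal amounts were denatured at 100 °C for 5 min. Blots were run on 10–15% SDS-PAGE and transferred to PVDF. Anti-acetyl-H3 was used at 1:1000, overnight at 4 °C, then HRP secondary antibody for 1 h at room temperature, with ECL detection. Bands were quantified against β-actin; mean ± SD of three separate experiments.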
(Immunoblotting shows a protein as a band on a membrane.)

Data set [5] deals with HepG2 cells. Kind of data set: Colony formation assay. In kind it is cell-based. To be noted: HepG2, 14 days. The essentials: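 HepG2 cells were plated at 1000 per well in 6-well plates. After 24 h they were treated with a range of concentrations, with the medium refreshed every other day, and kept in fresh medium for 10–14 days. Colonies were fixed in methanol for 15 min, stained with 0.5% crystal violet for 15 min, photographed and counted manually.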

The test system of data set [6] is HepG2 cells. The data set can be described thus: Cell cycle analysis by flow cytometry. To be noted: HepG2, 0.5μM; for G2/M: control 25.34%; for S: control 32.99%; for G0/G1: control 41.67%. Format: cell-based. On the technique in general: In flow cytometry, cells or beads pass a laser one at a time.
For data set [7], the system named is CDK4 and Cyclin D1. The data set can be described thus: Western blot of cell cycle regulators. Format: cell-based. To be noted: HepG2, 24 h. The method in brief:
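For the immunoblot, HepG2 cells were treated at several concentrations for 24 h and lysed in RIPA buffer with protease inhibitors. Equal BCA-quantified protein was boiled for 5 min and resolved on 10–15% SDS-PAGE, then transferred to PVDF. Blots were blocked in 5% milk, incubated with primary antibody overnight at 4 °C and HRP secondary for 1 h, and detected by ECL. Band densities were quantified, with β-actin as loading control.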

The test system of data set [8] is HepG2 cells. Kind of data set: Annexin V-FITC/PI apoptosis analysis. Format: cell-based. To be noted: 48 h.
For data set [9], the system named is Cl-PARP, Cl-caspase 3. The data set can be described thus: Western blot of apoptotic proteins. To be noted: HepG2, 24 h. In kind it is cell-based. The essentials:
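Treated HepG2 lysates (24 h exposure, RIPA buffer with protease inhibitors, BCA-normalised) were denatured at 100 °C for 5 min and run on 10–15% SDS-PAGE, then transferred to PVDF. Membranes were blocked in 5% milk, with primary antibody overnight at 4 °C and HRP secondary for 1 h at room temperature, and developed by ECL. Band intensity was normalised to β-actin; mean ± SD of three separate experiments.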

Data set [10] deals with HepG2 cells. The data set can be described thus: Reactive oxygen species. To be noted: HepG2, 24 h. In kind it is cell-based.
The test system of data set [11] is γH2AX. Kind of data set: γH2AX immunofluorescence assay. In kind it is cell-based. The note with it: HepG2, 24 h, in comparison to SAHA. The essentials:
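HepG2 cells were grown on coverslips at 1 × 10^5 per well and treated over a concentration range for 24 h. Cells were fixed in 4% formaldehyde, then blocked and permeabilised in PBS-BSA with 0.3% Triton X-100 for 15 min at room temperature. Anti-γH2AX was applied overnight at 4 °C, then goat anti-rabbit IgG (1:500) for 30 min at room temperature. Nuclei were counterstained with DAPI and imaged by confocal microscopy.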

Data set [12] deals with HepG2 cells. Kind of data set: Lactate dehydrogenase. In kind it is cell-based. To be noted: HepG2, 24 h. The method in brief: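 HepG2 cells were seeded at 1 × 10^4 per well and exposed to a range of test compound concentrations for 24 h. Culture supernatant was mixed with LDH detection reagent and kept 30 min in the dark at ambient temperature. OD was read at 490 nm, with each sample in triplicate.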

In data set [13] the test system is GSDME-N, Cl-caspase3. The data set can be described thus: Western blot of pyroptosis markers. Format: cell-based. The note with it: HepG2, 24 h. The essentials:
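HepG2 cells were treated 24 h at the indicated concentrations, then lysed in RIPA with protease inhibitors (10 min on ice, 4 °C spin). Protein was measured by BCA, and equal amounts were boiled 5 min at 100 °C, run on 10–15% SDS-PAGE and transferred to PVDF. Membranes were blocked in 5% milk, probed with primaries overnight at 4 °C, then HRP secondary 1 h at room temperature. Detection was by ECL, with densitometry against β-actin; data are mean ± SD of three experiments.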

Data set [14] deals with HepG2 xenografts. Kind of data set: HepG2 xenograft model. Format: in vivo, BALB/c nude mice. The method in brief: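 Male BALB/c nude mice, 5–6 weeks old, were housed under SPF conditions (25 °C, 65% humidity, 12-h light/dark). They were implanted subcutaneously with 1 × 10^6 HepG2 cells. […] Excised tumors were immunostained for Ac-H3, Ac-H4, cleaved caspase-3, GSDME-N and Ki67, then image-scored over 5 fields.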

The structures appear in SMILES notation.

Chain of HDAC1 (Q13547 whole entry): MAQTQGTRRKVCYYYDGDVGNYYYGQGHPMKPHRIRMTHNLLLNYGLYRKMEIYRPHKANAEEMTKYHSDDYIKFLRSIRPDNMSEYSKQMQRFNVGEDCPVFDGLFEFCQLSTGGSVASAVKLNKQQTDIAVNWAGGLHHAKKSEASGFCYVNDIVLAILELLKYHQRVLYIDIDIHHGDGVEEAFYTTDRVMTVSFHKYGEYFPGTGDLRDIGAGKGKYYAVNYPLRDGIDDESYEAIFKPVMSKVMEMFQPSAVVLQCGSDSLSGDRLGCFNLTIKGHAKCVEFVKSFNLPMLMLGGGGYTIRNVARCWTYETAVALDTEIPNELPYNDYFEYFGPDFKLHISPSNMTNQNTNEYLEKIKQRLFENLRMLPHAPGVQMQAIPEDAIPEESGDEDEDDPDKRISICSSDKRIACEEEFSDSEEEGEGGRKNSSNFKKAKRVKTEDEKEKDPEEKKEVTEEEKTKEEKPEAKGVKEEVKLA

Take `COc1ccc(N(Cc2csc(-c3ccccc3)n2)C(=O)CCCCCC(=O)NO)cc1` [Compound 15a, N^1-hydroxy-N^7-(4-methoxyphenyl)-N^7-((2-phenyl-4-thiazolyl)methyl)heptanediamide]: the “HDAC1 inhibitory activity relative to SAHA” value in data set [1] is listed as “tenfold better”. The “HDAC6 inhibitory activity relative to SAHA” value in [2] is reported as “eightfold better”. Moreover, the “antiproliferative activity, times higher than SAHA” value in data set [3] is on record as roughly 25 times. For the same compound, in [4], the “level of acetyl-H3 and H4” value is “increased the level of acetyl-H3 and H4 in a dose-dependent manner”. For the same compound, the colony formation entry in data set [5] is “suppress the formation of colonies in a dose-dependent manner”. In data set [6], this compound showed a G2/M of 22.85%, an S of 13.72% and a G0/G1 of 61.42%. Also, in data set [7], the “levels of CDK4 and Cyclin D1” value is “significantly reduced the levels of CDK4 and Cyclin D1 in a dose-dependent manner”. Moreover, in [8] (0.2 µM), the “apoptosis of HepG2 cells” value came to 28.2%. The “apoptosis of HepG2 cells” value in data set [8] (0.5 µM) was 46.5%. In addition, the “expression of Cl-PARP, Cl-caspase 3” value in [9] was “upregulate the expression of Cl-PARP, Cl-caspase 3 in a dose-dependent manner”. Further, the ROS levels result in data set [10] is recorded as “dose-dependently increased”. The “nuclear γH2AX levels” value in [11] is “induce γH2AX expression at a much lower concentration range”. Moreover, in data set [12], the LDH release result was “markedly increased”. In data set [13], the “GSDME N-terminal fragment level” value is reported as “elevated levels of the N-terminal fragment of gasdermin E (GSDME)” and the “levels of active caspase-3” value is reported as “elevated”. The tumor growth inhibition result in [14] (10 mg/kg, ip, every two days, three weeks) is on record as “superior inhibition observed at 10 mg/kg compared to that of SAHA”. In [14] (IHC at end of treatment), the “Ac-H3/H4, Cl-caspase3 and GSDME-N in tumor tissues” value is “induced the increase of Ac- H3/H4”; the “Ki67 immunostaining of tumor tissues” value is reported as “dose-dependent reduction in Ki67 immunostaining”.
As to `COc1ccc(N(Cc2csc(-c3ccc(C)cc3)n2)C(=O)CCCCCC(=O)NO)cc1` [Compound 15d, N^1-hydroxy-N^7-(4-methoxyphenyl)-N^7-((2-(4-tolyl)-4-thiazolyl)methyl)heptanediamide], in data set [1], the “HDAC1 inhibitory activity relative to SAHA” value was “tenfold better”. Moreover, in data set [2], the “HDAC6 inhibitory activity relative to SAHA” value is given as “eightfold better”. In addition, the “antiproliferative activity, times higher than SAHA” value in [3] is given as roughly 15 times. In addition, the “level of acetyl-H3 and H4” value in data set [4] was “increased the level of acetyl-H3 and H4 in a dose-dependent manner”. Besides, the colony formation entry in [5] is recorded as “suppress the formation of colonies in a dose-dependent manner”. Besides, in data set [6], the G2/M was 24.34%, the S is given as 18.3% and the G0/G1 amounted to 57.36%. The “levels of CDK4 and Cyclin D1” value in [7] was “significantly reduced the levels of CDK4 and Cyclin D1 in a dose-dependent manner”. For the same compound, the “apoptosis of HepG2 cells” value in [8] (0.2 µM) was found to be 30%. Besides, the “apoptosis of HepG2 cells” value in data set [8] (0.5 µM) turned out to be 41.9%. Further, the “expression of Cl-PARP, Cl-caspase 3” value in [9] was “upregulate the expression of Cl-PARP, Cl-caspase 3 in a dose-dependent manner”. Further, in data set [10], the ROS levels entry is “dose-dependently increased”. For the same compound, the “nuclear γH2AX levels” value in data set [11] was “induce γH2AX expression at a much lower concentration range”. Also, in [12], the LDH release result is “markedly increased”. Also, in data set [13], the “GSDME N-terminal fragment level” value is listed as “elevated levels of the N-terminal fragment of gasdermin E (GSDME)” and the “levels of active caspase-3” value is listed as “elevated”.
